Measured values of several laboratories.
Protocols differ between the studies behind these lines.
Target: Histone deacetylase 8 (HDAC8, Homo sapiens, UniProt Q9BY41)
Effect on: enzyme activity
Mode: inhibitor
One construct used (Q9BY41 1-377): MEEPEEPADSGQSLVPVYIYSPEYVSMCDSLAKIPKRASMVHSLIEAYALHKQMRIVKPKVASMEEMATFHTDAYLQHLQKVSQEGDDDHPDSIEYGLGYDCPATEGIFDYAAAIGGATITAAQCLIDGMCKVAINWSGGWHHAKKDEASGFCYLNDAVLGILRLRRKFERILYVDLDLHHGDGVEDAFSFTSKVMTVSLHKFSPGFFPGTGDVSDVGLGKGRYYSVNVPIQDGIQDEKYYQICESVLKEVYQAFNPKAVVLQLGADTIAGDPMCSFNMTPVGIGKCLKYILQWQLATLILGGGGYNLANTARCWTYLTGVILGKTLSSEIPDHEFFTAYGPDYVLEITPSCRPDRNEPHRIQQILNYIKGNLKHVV

SMILES	test	IC50 [µM]
CCCON(Cc1ccc(C(=O)NO)cc1)C(=O)Nc1ccccc1	fluorescence	4.64
CCCC[C@H](NC(=O)[C@H](C)c1c(C)[nH]c2ccc(O)cc12)c1ncc(-c2cc3ccccc3nc2OC)[nH]1		> 45
O=c1c(O)c(-c2ccc(O)c(O)c2)oc2cc(O)cc(O)c12		7.72
Nc1ccc(-c2ccncc2)cc1NC(=O)N1CCCC1		> 33.3
O=C(/C=C/c1ccc(O)c(O)c1)O[C@@H]1C[C@](O)(C(=O)O)C[C@@H](O)[C@H]1O		8.62
CCCON(Cc1ccc(C(=O)NO)cc1)C(=O)Nc1ccc(N(C)C)cc1	fluorescence	4.46
O=C(CCCCCCC(=O)N[c-]1cccc1)NO.[Fe+2].c1cc[cH-]c1	fluorescence	1.36
CC(C)C[C@H]1CC(=O)N2CCC[C@H]2C(=O)N[C@@H](CCCCCC(=O)NO)C(=O)N[C@@H](Cc2c[nH]c3ccccc23)C(=O)N1		0.18
